According to ChEMBL document CHEMBL3112569, “3-Ketone-4,6-diene ceramide analogs exclusively induce apoptosis in chemo-resistant cancer cells” (Bioorg Med Chem, 2014):
pIC50: −log10 of the molar value. Blank lines part the entries; values can stand above or below the compound they belong to. Calls of active or inactive are those of the source. The calls are words filed in the database; no cut-off is given here.

How the values were obtained:
[1] = Induction of apoptosis in human MCF-7TN-R cells assessed as caspase-9 activation at 2 times IC50 determined from MTT assay after 24 hrs by caspase Glo 9 assay relative to vehicle-treated control; assay type: functional
Outline: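 MCF-7TN-R cells at 7500–10,000 per well in phenol-free DMEM adhered 24 h, then exposed 24 h at twice the MTT-derived IC50. Caspase-9 activity read by Caspase-Glo 9 luminescence, relative to DMSO vehicle. Triplicate on three occasions.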

Homo sapiens = species: Homo sapiens; experiment: (§1) Induction of apoptosis in human MCF-7TN-R cells at 2 times IC50 determined from MTT assay after 24 hrs by ELISA relative to control; assay type: functional
Outline: (§2)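 MCF-7TN-R cells at 7500–10,000 per well in phenol-free DMEM adhered 24 h, then treated 24 h at twice the MTT-derived IC50. DNA fragmentation read with cell death detection ELISA. Normalized to MTT viability on the same plate, duplicate on three occasions.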

[2] = Cytotoxicity against human MCF-7TN-R cells assessed as colony formation after 10 to 12 days by crystal violet staining assay; assay type: functional, cell-based
Outline: (§3)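 Colony formation: 1000 cells per well in 10% DMEM, 24 h adhesion, then graded analog dilutions until colonies formed (generally 10–12 days). Fixed in 3% glutaraldehyde 30 min, stained 40 min with 0.2% crystal violet/20% methanol. Colonies over 30 cells hand-counted, normalized to DMSO control, IC50 from dose–response fit.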

MDA-MB-231 [3] = experiment: Cytotoxicity against human MDA-MB-231 cells assessed as colony formation after 10 to 12 days by crystal violet staining assay; assay type: functional, cell-based; outline: as §3
MCF7 [4] = experiment: Cytotoxicity against human MCF7 cells assessed as colony formation after 10 to 12 days by crystal violet staining assay; assay type: functional, cell-based; outline: as §3
[5] = Cytotoxicity against human MCF-7TN-R cells assessed as cell viability after 24 hrs by MTT assay; assay type: functional, cell-based
Outline: (§4)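 Cells seeded at 7500–10,000 per well in phenol-free DMEM and allowed 24 h to adhere. Exposed to graded analog concentrations (1 to 100 μM) for 24 h, then MTT added for 3–4 h. Formazan dissolved in 20% SDS/50% DMF for 24 h, absorbance read at 550 nm. Expressed as % of DMSO vehicle, run in quadruplicate on three occasions, IC50 from dose–response fit.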

MDA-MB-231 [6] = experiment: Cytotoxicity against human MDA-MB-231 cells assessed as cell viability after 24 hrs by MTT assay; assay type: functional, cell-based; settings: MDA-MB-231, 24 h; outline: as §4
MCF7 [7] = experiment: Cytotoxicity against human MCF7 cells assessed as cell viability after 24 hrs by MTT assay; assay type: functional, cell-based; settings: MCF7, 24 h; outline: as §4
[8] = target: T1, Ceramide glucosyltransferase (Homo sapiens) (UniProt Q16739); experiment: Inhibition of GCS in human NCI/ADR-RES cells assessed as decrease in ratio of glucosylceramide to ceramide level at IC50 after 4 hrs by TLC assay; assay type: cell-based
T1 sequence (whole entry): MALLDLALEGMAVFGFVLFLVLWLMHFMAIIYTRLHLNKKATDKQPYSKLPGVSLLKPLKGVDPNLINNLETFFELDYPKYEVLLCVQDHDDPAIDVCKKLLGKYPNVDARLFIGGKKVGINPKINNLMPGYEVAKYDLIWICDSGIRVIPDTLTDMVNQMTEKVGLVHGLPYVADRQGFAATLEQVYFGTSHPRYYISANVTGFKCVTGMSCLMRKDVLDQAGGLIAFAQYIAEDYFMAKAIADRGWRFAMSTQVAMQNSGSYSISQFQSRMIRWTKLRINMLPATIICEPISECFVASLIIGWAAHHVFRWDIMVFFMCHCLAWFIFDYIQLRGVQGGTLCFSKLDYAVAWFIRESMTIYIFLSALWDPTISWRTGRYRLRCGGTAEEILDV

[9] = target: T1, Ceramide glucosyltransferase (Homo sapiens); experiment: Inhibition of GCS in human OVCAR8 cells assessed as decrease in ratio of glucosylceramide to ceramide level at IC50 after 4 hrs by TLC assay; assay type: cell-based; settings: OVCAR-8
[10] = Cytotoxicity against human MCF7/DX cells assessed as cell viability after 72 hrs by CellTiter-Glo luminescence assay; assay type: functional, cell-based
Outline: (§5)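 Cells grown overnight at 4000 per well in RPMI-1640 with 10% FBS, then treated with analogs for 72 h. Viability measured as luminescent ATP after incubation with CellTiter-Glo reagent. Three independent experiments.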

MCF7 [11] = experiment: Cytotoxicity against human MCF7 cells assessed as cell viability after 72 hrs by CellTiter-Glo luminescence assay; assay type: functional, cell-based; settings: MCF7, 72 h; outline: as §5
OVCAR-8 = experiment: Cytotoxicity against human OVCAR8 cells assessed as cell viability after 72 hrs by CellTiter-Glo luminescence assay; assay type: functional, cell-based; settings: OVCAR-8, 72 h; outline: as §5
NCI/ADR-RES = experiment: Cytotoxicity against human NCI/ADR-RES cells assessed as cell viability after 72 hrs by CellTiter-Glo luminescence assay; assay type: functional, cell-based; outline: as §5
[12] = Cytotoxicity against human MCF-7TN-R cells assessed as cell viability after 24 to 48 hrs by MTT assay; assay type: functional, cell-based
[13] = as §1; assay type: functional; outline: as §2

SMILES: CCCCCCCCCCCCC/C=C/[C@@H](O)[C@H](CO)NC(=O)CCCCCCC
fold change (FC) [1]: 1.18 | Activity (Homo sapiens): Active

SMILES: CCCCCCCCCCCCC/C=C/[C@@H](O)[C@H](CO)NC(=O)Cc1ccccc1
pIC50 [2]: 5.25 | pIC50 (MDA-MB-231 [3]): 5.80 | pIC50 (MCF7 [4]): 5.38 | pIC50 [5]: 5.32 | pIC50 (MDA-MB-231 [6]): 4.29 | pIC50 (MCF7 [7]): 4.43

SMILES: CCCCCCCCCCCCCCNC(=O)[C@H](CO)NC(=O)Cc1ccccc1
pIC50 [2]: 5.00 | pIC50 (MDA-MB-231 [3]): 4.76 | pIC50 (MCF7 [4]): 4.99 | pIC50 [5]: 4.54 | pIC50 (MCF7 [7]): 3.63

SMILES: CCCCCCCCCC/C=C/C=C/[C@@H](O)[C@@H]1COC(C)(C)N1C(=O)OC(C)(C)C
pIC50 [2]: 5.28 | pIC50 (MDA-MB-231 [3]): 5.50 | pIC50 (MCF7 [4]): 5.24 | pIC50 [5]: 5.00 | pIC50 (MDA-MB-231 [6]): 4.12 | pIC50 (MCF7 [7]): 4.58

Ratio [8]: 0.8 | Ratio [9]: 0.9
SMILES: CCCCCCCCCCCCCCNC(=O)[C@H](CO)/N=C/c1ccccc1
pIC50 [10]: 5.00 | pIC50 (MCF7 [11]): 4.85 | pIC50 (OVCAR-8): 4.79 | pIC50 (NCI/ADR-RES): 4.86

SMILES: CCCCCCCCCCC/C=C/C=C/[C@@H](O)[C@H](CO)NC(=O)CCCCCCC
pIC50 [12]: 4.95

Ratio [8]: 1 | Ratio [9]: 0.6
SMILES: CCCCCCCCCC/C=C/C=C/C(=O)[C@H](CO)NC(=O)Cc1ccccc1
pIC50 [10]: 5.41 | pIC50 (MCF7 [11]): 5.41 | pIC50 (OVCAR-8): 5.11 | fold change (FC) [1]: 3.59 | pIC50 (NCI/ADR-RES): 5.31 | fold change (FC) [13]: 4.3 | pIC50 [2]: 5.74 | pIC50 (MDA-MB-231 [3]): 5.85 | pIC50 (MCF7 [4]): 5.47 | pIC50 [5]: 5.37 | pIC50 (MDA-MB-231 [6]): 3.79 | pIC50 (MCF7 [7]): 4.66

SMILES: CCCCCCCCCC/C=C/C=C/C(=O)[C@@H]1COC(C)(C)N1C(=O)OC(C)(C)C
fold change (FC) [1]: 1.86 | fold change (FC) [13]: 3.09 | pIC50 [2]: 5.73 | pIC50 (MDA-MB-231 [3]): 5.84 | pIC50 (MCF7 [4]): 5.29 | pIC50 [5]: 5.39 | pIC50 (MDA-MB-231 [6]): 4.76 | pIC50 (MCF7 [7]): 5.41
